By GI50 is commonly meant the concentration at which growth is held to half of that of the control.

From ChEMBL document CHEMBL1955815, “The synthesis of ethacrynic acid thiazole derivatives as glutathione S-transferase pi inhibitors” (2012) come the findings set out here.

The test deals with HL-60. Put plainly: Growth inhibition of human HL60 cells after 72 hrs by trypan blue staining. Format: functional. Particulars: HL-60, 72 h. The essentials:
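HL-60 cells kept in RPMI-1640 with 10% heat-inactivated FBS, penicillin/streptomycin and L-glutamine at 37 °C, 5% CO2. Seeded at 4×10^4/mL in 24-well plates and exposed to a range of concentrations for 72 h. Trypan blue-positive and -negative cells were both counted. Inhibition = (1−Nt/Nc)×100%, and GI50 is the concentration giving half-maximal growth inhibition versus untreated cells.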
As for `C=C(C)C(=O)c1ccc(OCc2nc(-c3ccccc3)cs2)c(C)c1C`, the GI50 was 3.4 µM. That is a single-digit micromolar value.

`C=C(CC)C(=O)c1ccc(OCc2nc(-c3ccc([N+](=O)[O-])cc3)cs2)c(Cl)c1Cl` yielded a GI50 of 1 µM.

For the compound `C=C(C)C(=O)c1ccc(OCc2nc(-c3ccccc3)cs2)cc1C`, it took 4.7 µM to inhibit growth by half (GI50).

For `C=C(CC)C(=O)c1ccc(OCc2nc(-c3ccc4ccccc4c3)cs2)c(C)c1C`, growth was halved (GI50) at 2 µM.

`C=C(C)C(=O)c1ccc(OCc2nc(-c3ccc(C(F)(F)F)cc3)cs2)cc1Cl`: the GI50 was 1.4 µM.

The compound `C=C(CC)C(=O)c1ccc(OCc2nc(-c3ccc4ccccc4c3)cs2)cc1Cl` had a GI50 of 0.9 µM.

Compound `C=C(CC)C(=O)c1ccc(OCc2nc(-c3ccc(C(F)(F)F)cc3)cs2)c(C)c1C` gave a GI50 of 1.5 µM. Compared with the last compound, the GI50 is about 1.7-fold higher.

With `C=C(CC)C(=O)c1ccc(OCc2nc(-c3ccc(C(F)(F)F)cc3)cs2)cc1Cl`, the GI50 was 2 µM.

In the case of `C=C(C)C(=O)c1ccc(OCc2nc(-c3ccc(C(F)(F)F)cc3)cs2)c(C)c1C`, the GI50 was 3.1 µM.

Consider `C=C(CC)C(=O)c1ccc(OCc2nc(-c3ccc([N+](=O)[O-])cc3)cs2)c(C)c1C`, for which the GI50 is 3.6 µM.

Turning to `C=C(C)C(=O)c1ccc(OCc2nc(-c3ccc4ccccc4c3)cs2)c(C)c1C`, it took 2.3 µM to inhibit growth by half (GI50). This GI50 lies about 1.6-fold lower than the previous one.

The compound `C=C(C)C(=O)c1ccc(OCc2nc(-c3ccc4ccccc4c3)cs2)cc1Cl` showed a GI50 of 2.9 µM.

Take `C=C(CC)C(=O)c1ccc(OCc2nc(-c3ccc(C(F)(F)F)cc3)cs2)c(Cl)c1Cl`: it took 1.6 µM to inhibit growth by half (GI50).

For `C=C(C)C(=O)c1ccc(OCc2nc(-c3ccc([N+](=O)[O-])cc3)cs2)cc1Cl`, it took 5.9 µM to inhibit growth by half (GI50).

`C=C(CC)C(=O)c1ccc(OCC(=O)O)c(Cl)c1Cl` [ETHACRYNIC ACID] came in with a GI50 of 44.2 µM.

With `C=C(C)C(=O)c1ccc(OCc2nc(-c3ccc([N+](=O)[O-])cc3)cs2)c(C)c1C`, growth was halved (GI50) at 5.1 µM.

On to `C=C(C)C(=O)c1ccc(OCc2nc(-c3ccccc3)cs2)cc1Cl`, for which the GI50 stood at 6.4 µM. The GI50 values of the last two compounds are within 1.5-fold of each other.

Compound `C=C(CC)C(=O)c1ccc(OCc2nc(-c3ccc([N+](=O)[O-])cc3)cs2)cc1Cl` displayed a GI50 of 0.8 µM.

Take `C=C(CC)C(=O)c1ccc(OCc2nc(-c3ccc4ccccc4c3)cs2)c(Cl)c1Cl`: growth was halved (GI50) at 3.6 µM. This GI50 lies about 4.5-fold higher than the previous one.
